Results reported in ChEMBL document CHEMBL1138592, “Pyridopyrimidine based cannabinoid-1 receptor inverse agonists: Synthesis and biological evaluation” (Bioorg Med Chem Lett, 2009).

Columns and labels:
Rattus norvegicus [1] = test: Antiobesity activity in high fat diet-induced obese Sprague-Dawley rat model assessed as change in overnight body weight at 10 mg/kg, po after 18 hrs; assay type: functional
Rattus norvegicus [2] = test: Antiobesity activity in high fat diet-induced obese Sprague-Dawley rat model assessed as suppression of food intake at 10 mg/kg, po after 18 hrs; assay type: functional
Cannabinoid receptor 1 = Cannabinoid receptor 1 (Homo sapiens, UniProt P21554); test: Inverse agonist activity at human cannabinoid CB1R expressed in CHO cells assessed as effect on cAMP accumulation; assay type: functional, cell-based
Cannabinoid receptor 2 = Cannabinoid receptor 2 (Homo sapiens, UniProt P34972); test: Binding affinity to human cannabinoid CB2R expressed in CHO cells; assay type: cell-based
[3] = Half life in rat; assay type: ADME, organism-based; conditions: in vivo
[4] = Bioavailability in rat; assay type: ADME, organism-based; conditions: in vivo
[5] = Ratio of drug level in brain to plasma in rat after 0.25 hrs; assay type: ADME; conditions: brain and plasma
[6] = Plasma clearance in rat; assay type: ADME, organism-based
[7] = Ratio of drug level in brain to plasma in rat after 4 hrs; assay type: ADME; conditions: brain and plasma
Rattus norvegicus [8] = test: Antiobesity activity in high fat diet-induced obese Sprague-Dawley rat model assessed as suppression of food intake at 3 mg/kg, po after 18 hrs of last dose relative to control; assay type: functional
Rattus norvegicus [9] = test: Antiobesity activity in high fat diet-induced obese Sprague-Dawley rat model assessed as change in body weight at 3 mg/kg, po after 18 hrs of last dose relative to control; assay type: functional
[10] = Bioavailability in monkey; assay type: ADME, organism-based, Macaca mulatta; conditions: rhesus monkey, in vivo
Outline: (§1)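 Pharmacokinetic study in rhesus macaque. Reported parameters are bioavailability F (%), half-life T1/2 (h) and plasma clearance Clp (mL/min/kg).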

[11] = Bioavailability in dog; assay type: ADME, organism-based, Canis lupus familiaris; conditions: in vivo
[12] = Plasma clearance in monkey; assay type: ADME, organism-based, Macaca mulatta; conditions: rhesus monkey; outline: as §1
[13] = Half life in monkey; assay type: ADME, organism-based, Macaca mulatta; conditions: rhesus monkey, in vivo; outline: as §1
[14] = Half life in dog; assay type: ADME, organism-based, Canis lupus familiaris; conditions: in vivo
[15] = Plasma clearance in dog; assay type: ADME, organism-based, Canis lupus familiaris
Rattus norvegicus [16] = test: Antiobesity activity in diet-induced obese Sprague-Dawley rat model assessed as suppression of overnight food intake at 3 mg/kg, po administered 1 hr before dark cycle for 14 days measured after […] of last dose; assay type: functional
Rattus norvegicus [17] = test: Antiobesity activity in diet-induced obese Sprague-Dawley rat model assessed as suppression of overnight body weight change at 3 mg/kg, po administered 1 hr before dark cycle for 14 days measured after 18 hrs of last dose; assay type: functional

Chain of Cannabinoid receptor 1 (P21554 whole entry): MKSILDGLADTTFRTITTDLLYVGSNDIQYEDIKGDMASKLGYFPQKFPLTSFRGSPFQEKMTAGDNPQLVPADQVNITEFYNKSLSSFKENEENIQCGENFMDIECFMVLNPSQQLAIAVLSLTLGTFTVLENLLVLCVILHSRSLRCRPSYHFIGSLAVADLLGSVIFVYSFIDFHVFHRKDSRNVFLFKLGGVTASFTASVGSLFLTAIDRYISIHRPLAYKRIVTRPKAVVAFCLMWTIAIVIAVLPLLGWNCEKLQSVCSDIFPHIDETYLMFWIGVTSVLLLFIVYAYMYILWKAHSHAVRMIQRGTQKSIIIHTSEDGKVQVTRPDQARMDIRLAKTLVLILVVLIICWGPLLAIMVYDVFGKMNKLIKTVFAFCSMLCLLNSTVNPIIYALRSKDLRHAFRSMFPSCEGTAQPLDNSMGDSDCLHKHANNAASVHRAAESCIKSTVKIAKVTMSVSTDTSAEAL
Chain of Cannabinoid receptor 2 (P34972 whole entry): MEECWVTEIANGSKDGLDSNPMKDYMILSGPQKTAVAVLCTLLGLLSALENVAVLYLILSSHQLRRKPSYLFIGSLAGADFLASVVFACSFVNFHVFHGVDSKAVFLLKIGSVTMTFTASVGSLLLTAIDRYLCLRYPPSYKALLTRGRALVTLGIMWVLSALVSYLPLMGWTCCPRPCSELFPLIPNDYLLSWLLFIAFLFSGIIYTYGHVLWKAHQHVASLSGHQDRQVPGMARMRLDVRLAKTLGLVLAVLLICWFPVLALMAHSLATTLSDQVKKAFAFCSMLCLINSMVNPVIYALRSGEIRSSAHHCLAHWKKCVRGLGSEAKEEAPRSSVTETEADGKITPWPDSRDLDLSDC

SMILES | IC50 (Cannabinoid receptor 1) [nM] | IC50 (Cannabinoid receptor 2) [µM] | further results
N#Cc1cc(-c2ccc(Cl)cc2)c(-c2ccc(Cl)cc2Cl)nc1Oc1ccc(F)c(F)c1 | – | – | Activity (Rattus norvegicus [1]): -8 g; Activity (Rattus norvegicus [2]): 48%
CC(C)c1nc(N)c2cc(-c3ccc(Cl)cc3)c(-c3ccccc3Cl)nc2n1 | 190 | > 2 | –
Cc1nc(O)c2cc(-c3ccc(Cl)cc3)c(-c3ccccc3Cl)nc2n1 | 2500 | > 2 | –
CCN(CC)C(=O)c1nc(NC(C)C)c2cc(-c3ccc(Cl)cc3)c(-c3ccccc3Cl)nc2n1 | 150 | 12 | –
CC(C)c1nc(OCc2ncon2)c2cc(-c3ccc(Cl)cc3)c(-c3ccccc3Cl)nc2n1 | 1.1 | 6.3 | –
CC(C)c1nc2nc(-c3ccccc3Cl)c(-c3ccc(Cl)cc3)cc2c(=O)n1Cc1ncon1 | 82 | 9.8 | –
CN(C)c1nc(C(C)(C)C)nc2nc(-c3ccccc3Cl)c(-c3ccc(Cl)cc3)cc12 | 8.5 | 1.8 | –
CC(C)(C)c1nc2nc(-c3ccccc3Cl)c(-c3ccc(Cl)cc3)cc2c(=O)[nH]1 | 7.4 | 8.6 | –
CC(C)(C)c1nc(N)c2cc(-c3ccc(Cl)cc3)c(-c3ccccc3Cl)nc2n1 | 40 | 4.9 | –
CC(C)(C)c1nc(N2CCNCC2)c2cc(-c3ccc(Cl)cc3)c(-c3ccccc3Cl)nc2n1 | 1.9 | 1.8 | –
CCN(CC)c1nc(C(C)(C)C)nc2nc(-c3ccccc3Cl)c(-c3ccc(Cl)cc3)cc12 | 2.2 | 2.7 | –
CC(C)(C)c1nc2nc(-c3ccccc3Cl)c(-c3ccc(Cl)cc3)cc2c2n[nH]c(=O)n12 | 1.9 | 3.8 | half-life [3]: 336 min; bioavailability [4]: 33%; Kp at 0.25 h [5]: 0.14; clearance [6]: 12 mL/min/kg; Kp at 4 h [7]: 0.59; Activity (Rattus norvegicus [8]): 50%; Activity (Rattus norvegicus [9]): -9 g
CC(C)(C)c1nc(N)c2cc(-c3ccc(Cl)cc3)c(-c3ccc(Cl)cc3Cl)nc2n1 | – | 5.2 | –
Nc1nc(-c2ccc(Cl)cc2)nc2nc(-c3ccccc3Cl)c(-c3ccc(Cl)cc3)cc12 | 16 | > 2 | –
CC(C)(C)c1nc2nc(-c3ccccc3Cl)c(-c3cccc(Cl)c3)cc2c2n[nH]c(=O)n12 | 34 | 2.7 | –
CC(C)(C)c1nc2nc(-c3ccc(C#N)cc3Cl)c(-c3ccc(Cl)cc3)cc2c2n[nH]c(=O)n12 | – | 19 | –
CC(C)(C)c1nc2nc(-c3ccccc3C#N)c(-c3ccc(Cl)cc3)cc2c2n[nH]c(=O)n12 | 3.2 | 2.4 | Activity (Rattus norvegicus [8]): 25%; Activity (Rattus norvegicus [9]): -2 g
COc1ccc(-c2cc3c(nc2-c2ccccc2Cl)nc(C(C)(C)C)n2c(=O)[nH]nc32)cc1 | 3 | 0.891 | –

SMILES | IC50 (Cannabinoid receptor 1) [nM] | IC50 (Cannabinoid receptor 2) [µM] | further results
CC(C)(C)c1nc2nc(-c3ccccc3Cl)c(-c3ccc(C(F)(F)F)cc3)cc2c2n[nH]c(=O)n12 | 1.1 | 9.2 | –
CN(C)c1ccc(-c2cc3c(nc2-c2ccccc2Cl)nc(C(C)(C)C)n2c(=O)[nH]nc32)cc1 | 28 | 0.77 | –
CC(C)(C)c1nc2nc(-c3ccccc3Cl)c(-c3cnccc3C#N)cc2c2n[nH]c(=O)n12 | 100 | 18 | –
CC(C)(C)c1nc2nc(-c3ccccc3Cl)c(-c3ccc(Cl)cc3)cc2c2nncn12 | 8 | 3.4 | –
O=c1[nH]c(-c2ccc(Cl)cc2)nc2nc(-c3ccccc3Cl)c(-c3ccc(Cl)cc3)cc12 | 59 | > 2 | –
CC(C)c1nc2nc(-c3ccccc3Cl)c(-c3ccc(Cl)cc3)cc2c(=O)[nH]1 | 130 | 7.3 | –
CC(C)Nc1nc(C(C)(C)C)nc2nc(-c3ccccc3Cl)c(-c3ccc(Cl)cc3)cc12 | 4.1 | > 2 | –
Cc1nc(N)c2cc(-c3ccc(Cl)cc3)c(-c3ccccc3Cl)nc2n1 | 1500 | 1.1 | –
CC(C)(C)c1nc(-c2ccc(F)cc2)c2cc(-c3ccc(Cl)cc3)c(-c3ccccc3Cl)nc2n1 | 0.63 | 9.83 | –
CC(C)(C)c1nc2nc(-c3ccccc3Cl)c(-c3ccc(C#N)cc3)cc2c2n[nH]c(=O)n12 | 5.9 | 18 | bioavailability [10]: 9.7%; bioavailability [11]: 2.1%; clearance [12]: 5.3 mL/min/kg; half-life [13]: 594 min; half-life [3]: 210 min; bioavailability [4]: 53%; half-life [14]: 444 min; clearance [15]: 24 mL/min/kg; clearance [6]: 4 mL/min/kg; Activity (Rattus norvegicus [8]): 36%; Activity (Rattus norvegicus [9]): -5 g
CC(=O)c1ccc(-c2cc3c(nc2-c2ccccc2Cl)nc(C(C)(C)C)n2c(=O)[nH]nc32)cc1 | – | 5.8 | –
CC(C)(C)c1nc2nc(-c3ccc(Cl)cc3Cl)c(-c3ccc(Cl)cc3)cc2c(=O)[nH]1 | 6 | 5.5 | Activity (Rattus norvegicus [8]): 21%; Activity (Rattus norvegicus [9]): 1 g
COc1nc(C(C)(C)C)nc2nc(-c3ccccc3Cl)c(-c3ccc(Cl)cc3)cc12 | 7.5 | 8.4 | –
CC(C)(C)Nc1nc(C(C)(C)C)nc2nc(-c3ccccc3Cl)c(-c3ccc(Cl)cc3)cc12 | 2.7 | > 2 | –
CC(C)(C)c1nc(NCC(F)(F)CO)c2cc(-c3ccc(Cl)cc3)c(-c3ccccc3Cl)nc2n1 | 9.5 | > 2 | Activity (Rattus norvegicus [8]): 39%; Activity (Rattus norvegicus [9]): -4 g
CC(=O)Nc1c(C(C)=O)c(=O)n(C)c2nc(-c3ccc(Cl)cc3Cl)c(-c3ccc(Cl)cc3)cc12 [NAPHTHYRIDINONE] | – | – | half-life [3]: > 480 min; Kp at 0.25 h [5]: 0.9; Activity (Rattus norvegicus [8]): 68%; Activity (Rattus norvegicus [9]): -4 g
C[C@H](NC(=O)C(C)(C)Oc1ccc(C(F)(F)F)cn1)[C@@H](Cc1ccc(Cl)cc1)c1cccc(C#N)c1 [TARANABANT] | – | – | Activity (Rattus norvegicus [16]): 49%; Activity (Rattus norvegicus [17]): -10 g
